The test system of data set [1] is Escherichia coli. The data set is described as follows: Antibacterial activity against Escherichia coli ATCC 25922 cultured in MHB medium assessed as no bacterial growth incubated at 37 degC for 24 hrs by microdilution susceptibility test. The conditions noted are these: ATCC 25922, 24 h. The format is functional. An outline of the steps:
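Broth microdilution per CLSI M07-A9 with modifications. Inoculum about 2.5–3 x 10⁴ cells/mL in Mueller-Hinton broth, mixed 1:1 with test derivative. DMSO stocks diluted in double-distilled water, final DMSO <1%. Incubation 24 h at 37 °C (20 °C for C. glutamicum). Growth and sterility controls included; oxytetracycline reference.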
A general note: In broth dilution the organism is exposed to a series of concentrations in liquid medium.

The subject of data set [2] is Escherichia coli. In words: Antibacterial activity against multidrug-resistant Escherichia coli 50676002 producing New Delhi metallo-beta-lactamase-1 cultured in MHB medium assessed as reduction in bacterial growth incubated for 24 hrs by microdilution susceptibility test. The format is functional. The conditions noted are these: Escherichia coli, 50676002, 24 h. An outline of the steps: (§1)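 Broth microdilution per CLSI M07-A9 (modified). Working solutions made from concentrated DMSO stocks kept at r.t., diluted in double-distilled water, final DMSO <1%. Inoculum 1–1.2 x 10⁶ cells/mL in Mueller-Hinton broth, mixed 1:1 with compound. 37 °C, 24 h, four parallels. Read as OD₆₀₀. Where precipitation left residual OD, the point of major OD decrease was taken as the inhibitory concentration.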

Data set [3] has as its system Acinetobacter baumannii. The data set is described as follows: Antibacterial activity against multidrug-resistant Acinetobacter baumannii K63-58 producing oxcillinase-23 cultured in MHB medium assessed as reduction in bacterial growth incubated for 24 hrs by microdilution susceptibility test. The format is functional. Conditions: K63-58, 24 h. An outline of the steps: as §1

Data set [4] has as its system Acinetobacter baumannii. The data set is described as follows: Antibacterial activity against multidrug-resistant Acinetobacter baumannii K47-42 producing oxcillinase-23 cultured in MHB medium assessed as reduction in bacterial growth incubated for 24 hrs by microdilution susceptibility test. The conditions noted are these: K47-42, 24 h. The class given is functional. An outline of the steps:
as §1

The next data set has as its system Staphylococcus aureus. In words: Antibacterial activity against multidrug-resistant Staphylococcus aureus WIS cultured in MHB medium assessed as reduction in bacterial growth incubated for 24 hrs by microdilution susceptibility test. The format is functional. An outline of the steps:
as §1

Data set [5] in a line: Drug metabolism in Sprague-Dawley rat liver microsomes assessed as CYP450-mediated N-(2-aminoethyl)-2-(aminomethyl)-2-[(4-fluoro-5,6-dihydroxy-5,6-dihydronaphthalen-1-yl)methyl]-3-(4-fluoro-1-naphthyl)propanamide formation incubated up to 3 hrs in presence of NADPH regenerating system by RP-HPLC-MS analysis. The class given is ADME. Put shortly:
(§2)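 Substrate at 1 µL of 100 µM aqueous stock in 100 mM potassium phosphate, pH 7.4, with NADPH regenerating system. Pooled male Sprague–Dawley rat liver microsomes (20 mg/mL stock) added, then incubated at 37 °C. Sampled at 0–180 min and quenched with cold methanol containing propranolol internal standard. Analysed by RP-HPLC–HRMS in positive ESI mode. Metabolites confirmed by HCD MS2. Triplicate incubations.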
(In general: Liver microsomes are vesicles of endoplasmic reticulum, rich in cytochrome P450 enzymes.)

The test system of another data set is MRC5. In words: Cytotoxicity against human MRC5 cells assessed as reduction in cell viability incubated for 4 hrs by CellTiter 96 Aqueous One Solution Reagent based assay. The conditions noted are these: MRC5, 4 h. An outline of the steps: (§3)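 HepG2 and MRC-5 cells seeded at 35 000 and 15 000 cells/well respectively, then held overnight at 37 °C, 5% CO₂. Compounds in serum-free MEM Earle's applied for 4 h. MTS reagent (CellTiter 96 AQueous One) added for a further 1 h, absorbance read at 485 nm. Survival expressed relative to medium (negative) and Triton X-100 (positive) controls.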

The subject of data set [6] is Enterococcus faecium. In words: Antibacterial activity against multidrug-resistant Enterococcus faecium TUH50-22 cultured in BHIB medium assessed as reduction in bacterial growth incubated for 24 hrs by microdilution susceptibility test. The format is functional. The conditions noted are these: TUH50-22, 24 h. An outline of the steps: (§4)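 Enterococci grown in Brain Heart Infusion broth, otherwise broth microdilution per CLSI M07-A9 (modified). Concentrated DMSO stocks kept at r.t. and diluted in double-distilled water, final DMSO <1%. Inoculum 1–1.2 x 10⁶ cells/mL mixed 1:1 with compound. 37 °C, 24 h, four parallels. OD₆₀₀ read-out, lowest concentration with no growth.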

Data set [7] in a line: Drug metabolism in Sprague-Dawley rat liver microsomes assessed as CYP450-mediated deaminated form of N-(2-aminoethyl)-2-(aminomethyl)-3-(4-fluoro-1-naphthyl)-2-[(4-fluoro-1-naphthyl)methyl]propanamide metabolite formation incubated up to 3 hrs in presence of NADPH regenerating system by RP-HPLC-MS analysis. The class given is ADME. An outline of the steps: as §2
The next data set relates to Erythrocyte. In words: Hemolytic activity against human RBC incubated for 1 hr. The format is cell-based. Put shortly:
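Heparinized human blood washed three times in warm PBS and set to 10% hct. Erythrocytes at 1% v/v final, with compound in PBS (DMSO <1%), shaken 1 h at 37 °C and then centrifuged. Supernatant absorbance read at 405 and 545 nm after PBS background subtraction. Haemolysis taken relative to 1% Triton X-100. Three independent replicates, EC50 averaged.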

Data set [8] is described as follows: Aqueous solubility of the compound in DMSO. The class given is physicochemical.
Data set [9] deals with Klebsiella pneumoniae. The data set is described as follows: Antibacterial activity against multidrug-resistant Klebsiella pneumoniae K66-45 producing New Delhi metallo-beta-lactamase-1 cultured in MHB medium assessed as reduction in bacterial growth incubated for 24 hrs by microdilution susceptibility test. The conditions noted are these: K66-45, 24 h. The format is functional. An outline of the steps:
as §1

Data set [10] has as its system Enterococcus faecium. In words: Antibacterial activity against multidrug-resistant Enterococcus faecium 50758899 cultured in BHIB medium assessed as reduction in bacterial growth incubated for 24 hrs by microdilution susceptibility test. The format is functional. Conditions: Enterococcus faecium, 50758899, 24 h. An outline of the steps: as §4
Data set [11] deals with Acinetobacter baumannii. The data set is described as follows: Antibacterial activity against multidrug-resistant Acinetobacter baumannii K12-21 producing oxcillinase-58 cultured in MHB medium assessed as reduction in bacterial growth incubated for 24 hrs by microdilution susceptibility test. The class given is functional. The conditions noted are these: K12-21, 24 h. Put shortly:
as §1

Another data set deals with HepG2. The data set is described as follows: Cytotoxicity against human HepG2 cells assessed as reduction in cell viability incubated for 4 hrs by CellTiter 96 Aqueous One Solution Reagent based assay. The conditions noted are these: HepG2, 4 h. Put shortly:
as §3

Data set [12] can be described thus: Selectivity index, ratio of EC50 for hemolytic activity against human RBC to MIC for antibacterial activity against Escherichia coli ATCC 25922. Conditions: human red blood cells (RBC). The format is toxicity. Put shortly:
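Selectivity index is the RBC haemolysis EC50 divided by the MIC against the E. coli or S. aureus reference strain.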

For data set [13], the system named is Klebsiella pneumoniae. In words: Antibacterial activity against multidrug-resistant Klebsiella pneumoniae 50531633 producing New Delhi metallo-beta-lactamase-1 and oxcillinase-181 cultured in MHB medium assessed as reduction in bacterial growth incubated for 24 hrs by microdilution susceptibility test. The format is functional. The conditions noted are these: Klebsiella pneumoniae, 50531633, 24 h. Put shortly: as §1

The subject of data set [14] is Enterococcus faecium. The data set is described as follows: Antibacterial activity against multidrug-resistant Enterococcus faecium K36-18 cultured in BHIB medium assessed as reduction in bacterial growth incubated for 24 hrs by microdilution susceptibility test. The format is functional. The conditions noted are these: K36-18, 24 h. An outline of the steps: as §4

Data set [15] is described as follows: Drug metabolism in Sprague-Dawley rat liver microsomes assessed as CYP450-mediated N-(2-aminoethyl)-2-(aminomethyl)-2-[(3,5-dibromo-4-hydroxy-phenyl)methyl]-3-(3,5-dibromophenyl)propanamide formation incubated up to 3 hrs in presence of NADPH regenerating system by RP-HPLC-MS analysis. The class given is ADME. An outline of the steps: as §2
A short description of data set [16]: Drug metabolism in Sprague-Dawley rat liver microsomes assessed as CYP450-mediated 4-[2-(aminomethyl)-3-(3,5-dibromophenyl)-2-(4,5-dihydrooxazol-3-ium-2-yl)propyl]-2,6-dibromo-phenol formation incubated up to 3 hrs in presence of NADPH regenerating system by RP-HPLC-MS analysis. The class given is ADME. An outline of the steps:
as §2

≈ marks a conversion by molar mass, not a printed value.

In the case of `NCCNC(=O)C(CN)(Cc1ccc(F)c2ccccc12)Cc1ccc(F)c2ccccc12`, the MIC amounted to 4 µg/mL (≈ 8.94 µM) in the data set with Escherichia coli [1]; 8 µg/mL (≈ 17.9 µM) in the data set on Escherichia coli [2]; 16 µg/mL (≈ 35.8 µM) with Acinetobacter baumannii [3]; 16 µg/mL (≈ 35.8 µM) in the data set on Acinetobacter baumannii [4]; 16 µg/mL (≈ 35.8 µM) in the data set on Staphylococcus aureus; 8 µg/mL (≈ 17.9 µM) in the data set with Enterococcus faecium [6]. In addition, the minimal inhibitory concentration (MIC) in the data set with Klebsiella pneumoniae [9] was determined as 8 µg/mL (≈ 17.9 µM); in the data set with Enterococcus faecium [10] it was 8 µg/mL (≈ 17.9 µM); in the data set with Acinetobacter baumannii [11], 32 µg/mL (≈ 71.5 µM); in the data set with Klebsiella pneumoniae [13], 8 µg/mL (≈ 17.9 µM); in the data set on Enterococcus faecium [14], 16 µg/mL (≈ 35.8 µM). Further, the Drug metabolism result in [5] and in data set [7] was “Metabolite_Detected” each time. For the same compound, the values for the EC50 in the data set on MRC5, with Erythrocyte and with HepG2 were 4 µg/mL (≈ 8.94 µM), 74 µg/mL (≈ 165 µM) and 12 µg/mL (≈ 26.8 µM), respectively. Further, the solubility result in [8] is given as “Soluble”. Moreover, the selectivity ratio in data set [12] worked out at 19.

`NCCNC(=O)C(CN)(Cc1cc(Br)cc(Br)c1)Cc1cc(Br)cc(Br)c1`: the minimal inhibitory concentration (MIC) in the data set with Escherichia coli [1] worked out at 4 µg/mL (≈ 6.38 µM); in the data set with Escherichia coli [2], 16 µg/mL (≈ 25.5 µM); in the data set on Acinetobacter baumannii [3] it was 32 µg/mL (≈ 51 µM); in the data set on Acinetobacter baumannii [4], 16 µg/mL (≈ 25.5 µM); in the data set with Staphylococcus aureus, 16 µg/mL (≈ 25.5 µM); with Enterococcus faecium [6], 8 µg/mL (≈ 12.8 µM). Also, the MIC was determined as 32 µg/mL (≈ 51 µM) in the data set on Klebsiella pneumoniae [9]; 8 µg/mL (≈ 12.8 µM) in the data set with Enterococcus faecium [10]; 32 µg/mL (≈ 51 µM) in the data set on Acinetobacter baumannii [11]; 16 µg/mL (≈ 25.5 µM) with Klebsiella pneumoniae [13]; 8 µg/mL (≈ 12.8 µM) with Enterococcus faecium [14]. In addition, the Drug metabolism entry in data set [15] and in data set [16] was “Metabolite_Notdetected” each time. Also, the EC50 with MRC5 worked out at 17 µg/mL (≈ 27.1 µM); in the data set on Erythrocyte, 58 µg/mL (≈ 92.5 µM); in the data set with HepG2, 13 µg/mL (≈ 20.7 µM). Moreover, in data set [8], the solubility entry is recorded as “Soluble”. Besides, the selectivity ratio in [12] was 15.

Regarding `N#CC(Cc1cc(C(F)(F)F)cc(C(F)(F)F)c1)(Cc1cc(C(F)(F)F)cc(C(F)(F)F)c1)C(=O)NCCN`, the MIC with Escherichia coli [1] was 32 µg/mL (≈ 55.2 µM); with Escherichia coli [2], more than 32 µg/mL; in the data set with Acinetobacter baumannii [3] it was more than 32 µg/mL; in the data set on Acinetobacter baumannii [4], more than 32 µg/mL; with Staphylococcus aureus, 16 µg/mL (≈ 27.6 µM); in the data set with Enterococcus faecium [6], 8 µg/mL (≈ 13.8 µM). The MIC in the data set with Klebsiella pneumoniae [9] was more than 32 µg/mL; with Enterococcus faecium [10], 8 µg/mL (≈ 13.8 µM); in the data set with Acinetobacter baumannii [11], more than 32 µg/mL; in the data set on Klebsiella pneumoniae [13] it was more than 32 µg/mL; with Enterococcus faecium [14] it was 8 µg/mL (≈ 13.8 µM). In addition, the EC50 in the data set on MRC5 is 12 µg/mL (≈ 20.7 µM); in the data set with Erythrocyte, 282 µg/mL (≈ 487 µM); in the data set on HepG2, 20 µg/mL (≈ 34.5 µM). For the same compound, the solubility result in data set [8] was “Soluble”. The selectivity ratio in data set [12] came to 9.

A word on the MIC: it is the least concentration at which growth counts as inhibited. In general, EC50 refers to the midpoint of the concentration-response curve.

For the origin of these results see ChEMBL document CHEMBL4311965, “Antimicrobial activity of amphipathic α,α-disubstituted β-amino amide derivatives against ESBL - CARBA producing multi-resistant bacteria; effect of halogenation, lipophilicity and cationic character” (Eur J Med Chem, 2019).
